ChEMBL document CHEMBL2390925, “Further studies on 2-arylacetamide pyridazin-3(2H)-ones: design, synthesis and evaluation of 4,6-disubstituted analogs as formyl peptide receptors (FPRs) agonists” (Eur J Med Chem, 2013)

Experiments:
[1] = biological target: T1, N-formyl peptide receptor 3 (Homo sapiens, UniProt P25089); assay: Agonist activity at FPR3 (unknown origin) transfected in human HL60 cells assessed as induction of Ca2+ mobilization; format: cell-based, HL-60
T1 sequence (P25089 whole entry): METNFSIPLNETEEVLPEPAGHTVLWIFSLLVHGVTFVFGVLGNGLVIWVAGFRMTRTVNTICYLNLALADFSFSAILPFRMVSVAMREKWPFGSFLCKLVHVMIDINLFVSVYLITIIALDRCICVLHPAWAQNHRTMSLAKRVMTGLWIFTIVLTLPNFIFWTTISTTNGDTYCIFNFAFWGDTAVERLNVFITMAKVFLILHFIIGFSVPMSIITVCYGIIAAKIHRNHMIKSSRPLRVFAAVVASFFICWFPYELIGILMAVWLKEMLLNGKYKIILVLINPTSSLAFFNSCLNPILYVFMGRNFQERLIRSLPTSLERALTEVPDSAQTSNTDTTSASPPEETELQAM

[2] = biological target: fMet-Leu-Phe receptor 1/2 (Homo sapiens) (UniProt P21462+P25090); assay: Agonist activity at FPR1/FPR2 in human neutrophils assessed as induction of Ca2+ mobilization relative to fMLF; format: functional
Procedure, shortened: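 Neutrophils from healthy donors were isolated by dextran sedimentation, Histopaque 1077 gradient and hypotonic red cell lysis. […] Peak response was normalized to 5 nM fMLF as 100%. EC50 comes from 5–6 point curves, mean of three experiments with different donors.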

HL-60 [3] = assay: Cytotoxicity against human wild type HL60 cells at 5 to 20 uM after 60 mins by CellTitre-Glo luminescent assay; format: cell-based; settings: hl-60, 1 h
Procedure, shortened: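 Wild-type HL-60 cells at 3×10^4 cells/well were exposed to 5, 10 or 20 µM compound for 60 min at 37 °C in 5% CO2. Samples were equilibrated to room temperature for 30 min before the CellTiter-Glo luminescence read. Triplicate samples; the experiment was representative of two.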

HL-60 [4] = assay: Effect on Ca2+ mobilization in human wild type HL60 cells; format: functional, cell-based
Procedure, shortened: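 Wild-type, non-transfected HL-60 cells, grown without G418, were run in the same Fluo-4 Ca2+ flux assay. Fluorescence was monitored every 5 s for 240 s at room temperature.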

[5] = biological target: T2, N-formyl peptide receptor 2 (Homo sapiens) (UniProt P25090); assay: Agonist activity at FPR2 (unknown origin) transfected in human HL60 cells assessed as induction of Ca2+ mobilization relative to WKYMVm; format: functional, cell-based; settings: HL-60
T2 sequence (whole entry): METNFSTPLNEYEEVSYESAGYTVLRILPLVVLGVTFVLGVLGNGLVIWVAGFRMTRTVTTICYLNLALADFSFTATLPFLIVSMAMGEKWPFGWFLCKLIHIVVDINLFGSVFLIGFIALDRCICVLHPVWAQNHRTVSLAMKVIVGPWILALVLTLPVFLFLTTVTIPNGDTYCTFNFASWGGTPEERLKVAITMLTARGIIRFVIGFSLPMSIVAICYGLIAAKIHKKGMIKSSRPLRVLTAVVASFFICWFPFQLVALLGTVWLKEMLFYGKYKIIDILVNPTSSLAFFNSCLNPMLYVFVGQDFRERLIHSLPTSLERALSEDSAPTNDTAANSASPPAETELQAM
Procedure, shortened: (§1)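 Same Fluo-4 Ca2+ flux in transfected HL-60 cells. The peak fluorescence change over baseline was normalized to 5 nM fMLF for FPR1 cells and to 5 nM WKYMVm for FPR2 and FPR3 cells, each taken as 100%. Efficacy was read from 5–6 point dose-response curves.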

[6] = biological target: T3, fMet-Leu-Phe receptor (Homo sapiens) (UniProt P21462); assay: Agonist activity at FPR1 (unknown origin) transfected in human HL60 cells assessed as induction of Ca2+ mobilization relative to fMLF; format: functional, cell-based; settings: HL-60; procedure, shortened: as §1
T3 sequence (whole entry): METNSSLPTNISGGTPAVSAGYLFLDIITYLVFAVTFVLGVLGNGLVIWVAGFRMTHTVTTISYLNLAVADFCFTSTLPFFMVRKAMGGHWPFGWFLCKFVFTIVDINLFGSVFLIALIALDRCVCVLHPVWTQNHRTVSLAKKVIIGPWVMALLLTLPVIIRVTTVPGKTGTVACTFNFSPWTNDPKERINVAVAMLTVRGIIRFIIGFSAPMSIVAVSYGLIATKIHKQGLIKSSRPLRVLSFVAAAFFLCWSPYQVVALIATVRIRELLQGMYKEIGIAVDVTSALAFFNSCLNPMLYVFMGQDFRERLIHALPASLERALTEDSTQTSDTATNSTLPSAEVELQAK

[7] = biological target: T4, N-formyl peptide receptor 3 (Homo sapiens) (UniProt P25089); assay: Agonist activity at FPR3 (unknown origin) transfected in human HL60 cells assessed as induction of Ca2+ mobilization relative to WKYMVm; format: cell-based; settings: HL-60; procedure, shortened: as §1
T4 sequence (whole entry): T1 sequence (P25089 whole entry)

fMet-Leu-Phe receptor = biological target: T5, fMet-Leu-Phe receptor (Homo sapiens, UniProt P21462); assay: Agonist activity at FPR1 (unknown origin) transfected in human HL60 cells assessed as induction of Ca2+ mobilization; format: functional, cell-based, HL-60
T5 sequence (P21462 whole entry): T3 sequence (whole entry)

[8] = biological target: T6, N-formyl peptide receptor 2 (Homo sapiens, UniProt P25090); assay: Agonist activity at FPR2 (unknown origin) transfected in human HL60 cells assessed as induction of Ca2+ mobilization; format: functional, cell-based, HL-60
T6 sequence (P25090 whole entry): T2 sequence (whole entry)

[9] = biological target: T7, fMet-Leu-Phe receptor 1/2 (Homo sapiens, UniProt P21462+P25090); assay: Agonist activity at FPR1/FPR2 in human neutrophils assessed as induction of Ca2+ mobilization; format: functional
T7 sequence (P21462 whole entry): T3 sequence (whole entry)
T7 sequence (P25090 whole entry): T2 sequence (whole entry)

Neutrophil = assay: Induction of chemotaxis in human neutrophils assessed as cell migration after 60 mins by CellTitre-Glo luminescent assay; format: functional, cell-based; settings: 1 h
Procedure, shortened: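 Migration ran 60 min at 37 °C in 5% CO2. Migrated cells were counted by ATP luminescence against a neutrophil standard curve and expressed as % of spontaneous migration. EC50 comes from nonlinear regression of dose-response curves.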

Row | Structure (SMILES) | EC50 [1] | Efficacy [2] | Activity (HL-60 [3]) | EC50 (HL-60 [4]) | Efficacy [5] | Efficacy [6] | Efficacy [7] | EC50 (fMet-Leu-Phe receptor) | EC50 [8] | EC50 [9] | EC50 (Neutrophil)
1 | COc1ccc(Nc2cc(C)nn(CC(=O)Nc3ccc(Br)cc3)c2=O)cc1 | > 50 µM | 105% | Non-toxic | > 50 µM | 110% | 100% | – | – | – | – | –
2 | COc1cccc(Cc2cc(C(C)C)nn(CC(=O)Nc3ccc(Br)cc3)c2=O)c1 | 17.4 µM | 110% | Non-toxic | > 50 µM | 90% | 135% | 30% | – | – | – | –
3 | Cc1cc(Cc2ccc(C(N)=O)cc2)c(=O)n(CC(=O)Nc2ccc(Br)cc2)n1 | > 50 µM | – | Non-toxic | > 50 µM | 80% | 40% | – | 29.3 µM | 27.2 µM | – | –
4 | Cc1cc(Cc2ccsc2)c(=O)n(CC(=O)Nc2ccc(Br)cc2)n1 | > 50 µM | 115% | Non-toxic | > 50 µM | 65% | 100% | – | – | – | – | –
5 | Cc1cc(Cc2cccc(Cl)c2)c(=O)n(CC(=O)Nc2ccc(I)cc2)n1 | > 50 µM | 90% | Non-toxic | > 50 µM | 35% | 55% | – | – | – | – | –
6 | Cc1cc(Cc2cccnc2)c(=O)n(CC(=O)Nc2ccc(Br)cc2)n1 | > 50 µM | 120% | Non-toxic | > 50 µM | 90% | 85% | – | – | – | – | –
7 | CCc1cc(Cc2cccc(OC)c2)c(=O)n(CC(=O)Nc2ccc(I)cc2)n1 | > 50 µM | 90% | Non-toxic | > 50 µM | 65% | 70% | – | – | – | – | –
8 | Cc1cc(Cc2ccccc2)c(=O)n(CC(=O)Nc2ccc(Br)cc2)n1 | > 50 µM | – | Non-toxic | > 50 µM | 20% | 50% | – | 5.5 µM | 11.6 µM | – | –
9 | COc1cccc(Cc2cc(-c3ccccc3)nn(CC(=O)Nc3ccc(Br)cc3)c2=O)c1 | > 50 µM | 115% | Non-toxic | > 50 µM | 25% | 110% | – | – | – | – | –
10 | COc1cccc(C(=O)Nc2cc(C)nn(CC(=O)Nc3ccc(Br)cc3)c2=O)c1 | > 50 µM | 110% | Non-toxic | > 50 µM | 100% | 120% | – | – | – | – | –
11 | COc1ccc(Nc2c(C(C)=O)c(C)nn(CC(=O)Nc3ccc(Br)cc3)c2=O)cc1 | > 50 µM | 110% | Non-toxic | > 50 µM | 90% | 75% | – | 13.5 µM | 1.7 µM | 3.9 µM | 2.7 µM
12 | COc1cccc(Cc2ccnn(CC(=O)Nc3ccc(Br)cc3)c2=O)c1 | 14.6 µM | – | Non-toxic | > 50 µM | 60% | 125% | 25% | – | – | – | –
13 | Cc1cc(Cc2ccccc2)c(=O)n(CC(=O)Nc2ccc3c(c2)OCO3)n1 | > 50 µM | 75% | Non-toxic | > 50 µM | – | 55% | – | 6.9 µM | > 50 µM | 6.1 µM | 4.2 µM
14 | Cc1cc(Cc2ccoc2)c(=O)n(CC(=O)Nc2ccc(Br)cc2)n1 | > 50 µM | 125% | Non-toxic | > 50 µM | 75% | 100% | – | – | – | – | –
15 | COc1cccc(C(=O)c2cc(C)nn(CC(=O)Nc3ccc(Br)cc3)c2=O)c1 | > 50 µM | 115% | Non-toxic | > 50 µM | 110% | 140% | – | – | – | – | –
16 | Cc1cc(Cc2cccs2)c(=O)n(CC(=O)Nc2ccc(Br)cc2)n1 | 10.2 µM | 80% | Non-toxic | > 50 µM | 60% | 140% | 25% | – | – | – | –
